Columns and labels:
Rattus norvegicus [1] = experiment: Effective dose after subcutaneous administration to TPTX rats for 50% reduction of hypercalcemia; format: functional; details: sc
In short: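 Young male rats (130-150 g) were thyroparathyroidectomized and allowed 4 days to recover, then fasting serum was sampled. Animals with serum Ca above 1.88 mM were discarded, and the rest were randomized into groups of 5. On days 5-8, 1,25(OH)2D3 (125 pmol/kg sc) was given with graded sc doses of bisphosphonate, and total serum calcium was measured. ED50 is the sc dose halving the hypercalcemia.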

[2] = Ratio of calvaria mineralization to calvaria bone resorption; format: functional
Mus musculus [3] = organism: Mus musculus; experiment: Inhibition of bone mineralization in the calvaria assay of mouse; format: functional
Mus musculus [4] = organism: Mus musculus; experiment: Inhibition of bone resorption in the calvaria assay of mouse; format: functional
[5] = Therapeutic ratio comparing nephrotoxic potential versus bone antiresorptive potency (reciprocal of ED50 (TPTX assay) / the total urinary malate dehydrogenase excretion); format: ADME, tissue-based, Urine
In short: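 Rats received repeated sc injections, with saline-injected controls. Malate dehydrogenase was totalled in units over eight 24-h urine collections from the start of dosing. The ratio is the reciprocal of the TPTX hypercalcemia ED50 (mg/kg) divided by total urinary MDH units.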

Rattus norvegicus [6] = organism: Rattus norvegicus; experiment: Effective dose for increased serum urea level rats after a treatment period of 1 hr in renal tolerability model; format: functional
Rattus norvegicus [7] = organism: Rattus norvegicus; experiment: Compound was tested for increased mucosal permeability of perfused ileal loop in rats after a treatment period of 2 hr in intestinal tolerability model; format: functional
Rattus norvegicus [8] = organism: Rattus norvegicus; experiment: Effective dose for increased cancellous bone area in young intact rats after a treatment period of 10 days; format: functional; details: 240 h
Mus musculus [9] = organism: Mus musculus; experiment: Inhibition of mineralization in the calvaria assay of mouse; format: functional
In short: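 In vitro mineralization assay in mouse calvaria cultures. The read-out is calcium incorporation into the calvaria.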

Rattus norvegicus [10] = organism: Rattus norvegicus; experiment: Effective dose for increased cancellous bone calcium in young intact rats after a treatment period of 10 days; format: functional; details: 240 h
Rattus norvegicus [11] = organism: Rattus norvegicus; experiment: Compound was tested for increased urinary excretion of MDH in rats after a treatment period of 14 days in renal tolerability model; format: functional, Urine
Rattus norvegicus [12] = organism: Rattus norvegicus; experiment: Effective dose for increased radiographic bone density in young intact rats after a treatment period of 10 days; format: functional; details: 240 h
Rattus norvegicus [13] = organism: Rattus norvegicus; experiment: Effective dose for increased cancellous bone hydroxy proline in young intact rats after a treatment period of 10 days; format: functional; details: 240 h
[14] = Therapeutic ratio comparing nephrotoxic potential versus bone antiresorptive potency ( reciprocal of ED50 (TPTX assay) / the total urinary malate dehydrogenase excretion); format: ADME; details: urine; read-out: Therapeutic ratio
In short: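 Ratio = (1/TPTX ED50 in mg/kg) ÷ total urinary malate dehydrogenase units, pooled from eight 24-h urine collections after starting repeated sc dosing. ED50 model: young male rats (130-150 g), thyroparathyroidectomized, 4-day recovery; rats with fasting serum Ca above 1.88 mM excluded; groups of 5. Days 5-8: 1,25(OH)2D3 125 pmol/kg sc plus graded sc bisphosphonate. ED50 = dose halving the hypercalcemia (total serum calcium).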

SMILES | ED50 (Rattus norvegicus [1]) [µg/kg] | also measured
CCc1cnc(NC(P(=O)(O)O)P(=O)(O)O)s1 | 1.5 | 
CC(CC(O)(P(=O)(O)O)P(=O)(O)O)N(C)C (stereo unspecified) | 18 | 
Cc1csc(NC(P(=O)(O)O)P(=O)(O)O)n1 | 100 | 
CN(C)CCC(O)(P(=O)(O)O)P(=O)(O)O [OLPADRONIC ACID] | 12 | 
O=P(O)(O)C(O)(CCCN1CCC(c2ccccc2)CC1)P(=O)(O)O | 100 | 
O=P(O)(O)C(O)(CCNCCc1ccccc1)P(=O)(O)O | 300 | 
CN(CCCOc1ccccc1)CCC(O)(P(=O)(O)O)P(=O)(O)O | 0.5 | Ratio [2]: 225; IC50 (Mus musculus [3]): 9000 nM; IC50 (Mus musculus [4]): 40 nM; Therapeutic ratio [5]: 84
CN(C)CCC(N)(P(=O)(O)O)P(=O)(O)O [LIDADRONIC ACID] | > 200 | 
O=P(O)(O)C(Nc1nccn1Cc1ccccc1)P(=O)(O)O | 75 | 
CCCCCN(C)C(C)CC(O)(P(=O)(O)O)P(=O)(O)O (stereo unspecified) | 65 | 
CN(CCCOc1ccc(Cl)cc1)CCC(O)(P(=O)(O)O)P(=O)(O)O | 1.3 | 
CP(=O)(O)C(Nc1nccs1)P(C)(=O)O (stereo unspecified) | > 10000 | 
Cc1ncn(CC(O)(P(=O)(O)O)P(=O)(O)O)c1C | 1.5 | 
O=P(O)(O)C(O)(CCN1CCC(c2ccccc2)CC1)P(=O)(O)O | ~11 | 
O=P(O)(O)C(N1CCCC1)P(=O)(O)O | > 2000 | 
O=P(O)(O)C(O)(CCN1CCCCC1)P(=O)(O)O | 5.6 | 
O=P(O)(O)C(O)(CCNCCCc1ccccc1)P(=O)(O)O | 20 | 
O=P(O)(O)C(N1CCCCC1)P(=O)(O)O | 800 | 
Cc1cccc(OCCCN(C)CCC(O)(P(=O)(O)O)P(=O)(O)O)c1 | 1.7 | 
CC(C)c1cnc(NC(P(=O)(O)O)P(=O)(O)O)s1 | 200 | 
Cc1cnc(NC(P(=O)(O)O)P(=O)(O)O)s1 | 1.5 | Ratio [2]: 375; IC50 (Mus musculus [3]): 15000 nM; IC50 (Mus musculus [4]): 40 nM; Therapeutic ratio [5]: 4.5
O=P(O)(O)C(O)(CCN1CCCCCC1)P(=O)(O)O | 25 | 
CC(=O)NCCC(O)(P(=O)(O)O)P(=O)(O)O | > 1000 | 

SMILES | ED50 (Rattus norvegicus [1]) [µg/kg] | also measured
CC(N)CC(O)(P(=O)(O)O)P(=O)(O)O (stereo unspecified) | 3.4 | 
O=P(O)(O)C(Nc1ncc[nH]1)P(=O)(O)O | ~500 | 
CN1CCN(CCC(O)(P(=O)(O)O)P(=O)(O)O)CC1 | ~400 | 
CCN(CCCOc1ccccc1)CCC(O)(P(=O)(O)O)P(=O)(O)O | 20 | 
NCCCCC(O)(P(=O)(O)O)P(=O)(O)O | 20 | 
O=P(O)(O)C(O)(CCc1c[nH]cn1)P(=O)(O)O | 20 | 
O=P(O)(O)C(O)(CCN1CCC(c2ccc(Cl)cc2)C1)P(=O)(O)O (stereo unspecified) | 3.5 | 
O=P(O)(O)C(O)(CCCCCN1CCCC1)P(=O)(O)O | 250 | 
O=P(O)(O)C(O)(CCCCCN1CCC(c2ccccc2)CC1)P(=O)(O)O | > 300 | 
CN(CCCOc1ccc(F)cc1)CCC(O)(P(=O)(O)O)P(=O)(O)O | 0.6 | 
CCCCN(CCCOc1ccccc1)CCC(O)(P(=O)(O)O)P(=O)(O)O | 500 | 
Cc1[nH]cnc1CC(O)(P(=O)(O)O)P(=O)(O)O | 1.5 | 
O=P(O)(O)C(O)(CCNCCCCc1ccccc1)P(=O)(O)O | 1 | 
CCCN(C)CCC(O)(P(=O)(O)O)P(=O)(O)O | 3 | 
O=P(O)(O)C(NC1CCCCCC1)P(=O)(O)O [INCADRONIC ACID] | 7 | 
O=P(O)(O)C(O)(CCN1CCC(c2ccccc2)C1)P(=O)(O)O (stereo unspecified) | 70 | 
CN(C)CCC(P(=O)(O)O)P(=O)(O)O | 100 | 
COc1ccc(OCCCN(C)CCC(O)(P(=O)(O)O)P(=O)(O)O)cc1 | 1.2 | 
O=P(O)(O)C(O)(Cc1c[nH]cn1)P(=O)(O)O | 0.3 | 
O=P(O)(O)C(O)(CCN1CCCCCCC1)P(=O)(O)O | > 300 | 
O=P(O)(O)C(O)(CCNCCCSc1ccccc1)P(=O)(O)O | 7 | 
O=P(O)(O)C(O)(CCCN1CCCC1)P(=O)(O)O | 25 | 
O=P(O)(O)C(O)(Cn1cncn1)P(=O)(O)O | 600 | 

SMILES | ED50 (Rattus norvegicus [1]) [µg/kg] | also measured
CCCc1cnc(NC(P(=O)(O)O)P(=O)(O)O)s1 | 2 | 
O=P(O)(O)C(O)(C1CCNCC1)P(=O)(O)O | ~2500 | 
CCCN(CCCOc1ccccc1)CCC(O)(P(=O)(O)O)P(=O)(O)O | 10 | 
O=P(O)(O)C(Nc1nc2ccccc2s1)P(=O)(O)O | > 3000 | 
O=P(O)(O)C(O)(CCNCCCOc1ccccc1)P(=O)(O)O | 1.2 | 
CN(CCCOc1ccccc1)CCCC(O)(P(=O)(O)O)P(=O)(O)O | 100 | 
O=P(O)(O)C(O)(C1CCCNC1)P(=O)(O)O (stereo unspecified) | 250 | 
O=P(O)(O)C(Nc1nccs1)P(=O)(O)O | 5 | 
O=P(O)(O)C(O)(CCNCCSc1ccccc1)P(=O)(O)O | > 200 | 
CCCCc1cnc(NC(P(=O)(O)O)P(=O)(O)O)s1 | 0.9 | 
O=P(O)(O)C(Nc1ncc(-c2ccccc2)s1)P(=O)(O)O | > 1000 | 
O=P(O)(O)C(Nc1nc2ccccc2[nH]1)P(=O)(O)O | > 10000 | 
CN(CCCCCCc1ccccc1)CCC(O)(P(=O)(O)O)P(=O)(O)O | 1500 | 
CCN(CC)CCC(O)(P(=O)(O)O)P(=O)(O)O | 3 | 
O.O=P(O)(O)C(O)(Cn1ccnc1)P(=O)(O)O [ZOLEDRONIC ACID] |  | Ratio [2]: 15000; ED100 (Rattus norvegicus [6]): 38000 µg/kg; NOL (Rattus norvegicus [7]): 10 mM; ED50 (Rattus norvegicus [8]): 0.071 µg/kg; IC50 (Mus musculus [9]): 30000 nM; IC50 (Mus musculus [4]): 2 nM; ED50 (Rattus norvegicus [10]): 0.17 µg/kg; NOL (Rattus norvegicus [11]): > 1000 µg/kg; ED50 (Rattus norvegicus [12]): 1.7 µg/kg; ED50 (Rattus norvegicus [13]): 1.1 µg/kg
CN(C)C(P(=O)(O)O)P(=O)(O)O | > 3000 | 
CN(CCCc1ccc(Cl)cc1)CCC(O)(P(=O)(O)O)P(=O)(O)O | 0.7 | 
O=P(O)(O)C(O)(CCN1CCCC1)P(=O)(O)O | 10 | 
CN(CCCSc1ccc(Cl)cc1)CCC(O)(P(=O)(O)O)P(=O)(O)O | 7.8 | 
Cn1ccnc1NC(P(=O)(O)O)P(=O)(O)O | 5 | 
CN(CCOc1ccc(Cl)cc1)CCC(O)(P(=O)(O)O)P(=O)(O)O | 1.7 | 
CN(CCCCCCOc1ccccc1)CCC(O)(P(=O)(O)O)P(=O)(O)O | 7500 | 
CN(CCCCc1ccccc1)CCC(O)(P(=O)(O)O)P(=O)(O)O | 0.4 | 

SMILES | ED50 (Rattus norvegicus [1]) [µg/kg] | also measured
O=P(O)(O)C(O)(Cn1cccn1)P(=O)(O)O | > 300 | 
O=P(O)(O)C(O)(C1CNC1)P(=O)(O)O | > 3000 | 
O=P(O)(O)C(O)(CCN1CCN(c2ccccc2)CC1)P(=O)(O)O | > 10000 | 
CN(CCc1ccccc1)CCC(O)(P(=O)(O)O)P(=O)(O)O | 1.4 | Ratio [2]: 1500; IC50 (Mus musculus [3]): 30000 nM; IC50 (Mus musculus [4]): 20 nM; Therapeutic ratio [5]: 19
O=P(O)(O)C(O)(Cc1c[nH]c(-c2ccccc2)n1)P(=O)(O)O | > 3000 | 
CNCCC(O)(P(=O)(O)O)P(=O)(O)O | ~15 | 
O=P(O)(O)C(N1CCCCCC1)P(=O)(O)O [N-(HEXAMETHYLENEIMINO)METHYLENEBISPHOSPHONIC ACID] | 40 | 
CCCCCN(C)CCC(O)(P(=O)(O)O)P(=O)(O)O [IBANDRONIC ACID] | 1.1 | 
NCCCCCC(O)(P(=O)(O)O)P(=O)(O)O [NERIDRONIC ACID] | 60 | 
NCC(O)(P(=O)(O)O)P(=O)(O)O | 150 | 
O=P(O)(O)C(O)(CCn1ccnc1)P(=O)(O)O | 45 | 
O=P(O)(O)C(O)(CCN1CCC(c2cccc(F)c2)CC1)P(=O)(O)O | 30 | 
O=P(O)(O)C(O)(Cc1ncc[nH]1)P(=O)(O)O | 5 | 
NCCCC(O)(P(=O)(O)O)P(=O)(O)O [ALENDRONIC ACID] | 8 | Ratio [2]: 400; selectivity ratio [14]: 6.6; IC50 (Mus musculus [3]): 20000 nM; IC50 (Mus musculus [4]): 50 nM
O=P(O)(O)C(Nc1ncc(CCc2ccccc2)s1)P(=O)(O)O | 2.7 | 
O=P(O)(O)C(O)(Cc1nccn1Cc1ccccc1)P(=O)(O)O | 25 | 
Cn1ccnc1CC(O)(P(=O)(O)O)P(=O)(O)O | 0.6 | 
O=P(O)(O)C(O)(C1CCCCN1)P(=O)(O)O (stereo unspecified) | 50 | 
CN(CCCc1ccccc1)CCC(O)(P(=O)(O)O)P(=O)(O)O | 1 | Ratio [2]: 80; IC50 (Mus musculus [3]): 4000 nM; IC50 (Mus musculus [4]): 50 nM; Therapeutic ratio [5]: 120
CN(CCCCOc1ccccc1)CCC(O)(P(=O)(O)O)P(=O)(O)O | 4 | 
CN(CCCSc1ccccc1)CCC(O)(P(=O)(O)O)P(=O)(O)O | 0.33 | 
O=P(O)(O)C(Cc1nccs1)P(=O)(O)O | 200 | 
CC(CCc1ccccc1)NCCC(O)(P(=O)(O)O)P(=O)(O)O (stereo unspecified) | > 10000 | 

— ChEMBL document CHEMBL1135550, “Highly potent geminal bisphosphonates. From pamidronate disodium (Aredia) to zoledronic acid (Zometa)” (J Med Chem, 2002)
